One may read the Kd as the equilibrium constant for the complex coming apart. By IC50 is commonly meant the concentration at which inhibition is half-maximal. Broadly, the inhibition is how much of the control response was suppressed.

One assay addresses T1, Cysteinyl leukotriene receptor 1 (Cavia porcellus, UniProt Q2NNR5).
T1 sequence (Q2NNR5 whole entry): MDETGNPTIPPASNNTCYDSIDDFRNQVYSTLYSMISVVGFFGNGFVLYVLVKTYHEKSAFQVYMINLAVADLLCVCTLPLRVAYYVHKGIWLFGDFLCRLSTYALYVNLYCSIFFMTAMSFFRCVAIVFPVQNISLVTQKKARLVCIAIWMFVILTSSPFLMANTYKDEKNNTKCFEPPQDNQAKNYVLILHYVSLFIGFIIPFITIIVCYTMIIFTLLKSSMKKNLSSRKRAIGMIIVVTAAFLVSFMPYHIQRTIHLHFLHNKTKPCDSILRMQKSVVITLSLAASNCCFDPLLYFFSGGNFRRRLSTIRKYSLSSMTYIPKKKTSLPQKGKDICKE
In words: In vitro affinity for CysLT1 receptors on guinea pig lung membranes, measured by displacement of [3H]LTD4.
Details: not given
Format: tissue-based. An outline of the steps:
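Guinea pig lung membrane fractions (about 170 µg/mL) with 0.2 nM [3H]LTD4 and test compound in 10 mM PIPES buffer, pH 7.5 (10 mM CaCl2, 10 mM MgCl2, 50 mM NaCl, 2 mM cysteine, 2 mM glycine), 30 min at 22 °C. Stopped with ice-cold Tris-HCl/NaCl, vacuum-filtered, filter radioactivity counted. Means ± SD of three determinations.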
Regarding `O=C(O)c1cccc2c(=O)cc(-c3cccc(/C=C/c4ccc5ccccc5n4)c3)oc12`, the Kd was found to be 17 nM.
`O=C(O)c1ccc2c(=O)cc(-c3cccc(/C=C/c4ccc5ccccc5n4)c3)oc2c1` yielded a Kd of 1730 nM.
The same measure, in the same setting: the value for `O=C(O)c1cccc2c(=O)cc(-c3ccc(OCc4ccccc4)cc3)oc12` was 55000 nM.
For the compound `O=c1cc(-c2cccc(/C=C/c3ccc4ccccc4n3)c2)oc2c(-c3nn[nH]n3)cc(Cl)cc12`, the affinity, expressed as Kd, was 11000 nM.

For the next assay, the species on record is Cavia porcellus. In words: Ex vivo inhibition of LTD4 induced contraction of guinea pig ileum. It is filed as functional.
Details: not given
An outline of the steps: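 Ileum segments (2 cm) from male guinea pigs, mounted open-lumen on a transducer. Compounds in DMSO, 10^-5 to 3.0 × 10^-9 M, preincubated 30 min, then contraction evoked by 10^-8 M LTD4. Indomethacin (10^-6 M) added to the bath 10 min before LTD4.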
As for `O=C(O)c1cccc2c(=O)cc(-c3cccc(/C=C/c4ccc5ccccc5n4)c3)oc12`, it took 42 nM to reach half-maximal inhibition (IC50).
On the same count and under the same terms, the result for `O=C(O)c1cc(Br)cc2c(=O)cc(-c3cccc(/C=C/c4ccc5ccccc5n4)c3)oc12` reads 100 nM; that for `Cc1cc(C(=O)O)c2oc(-c3cccc(/C=C/c4ccc5ccccc5n4)c3)cc(=O)c2c1`, 28 nM; that for `O=C(O)c1cc(Cl)cc2c(=O)cc(-c3cccc(/C=C/c4ccc5ccccc5n4)c3)oc12`, 15 nM.
As for `O=C(O)c1cc(Br)cc2c(=O)cc(-c3cccc(OCc4ccc5ccccc5n4)c3)oc12`, half-maximal inhibition (IC50) was put at 61 nM.

A further assay deals with T2, Cysteinyl leukotriene receptor 1 (Cavia porcellus) (UniProt Q2NNR5).
T2 sequence (whole entry): T1 sequence (Q2NNR5 whole entry)
In words: In vitro inhibition of [3H]LTD4 binding to CysLT1 receptors on guinea pig lung membranes. Format: tissue-based. More on the design: concentration or dose not given beside the values. The note with it: concentration not given here. An outline of the steps: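 Guinea pig lung membrane fractions (about 170 µg/mL) with 0.2 nM [3H]LTD4 and test compound in 10 mM PIPES buffer, pH 7.5 (10 mM CaCl2, 10 mM MgCl2, 50 mM NaCl, 2 mM cysteine, 2 mM glycine), 30 min at 22 °C. Stopped with ice-cold Tris-HCl/NaCl, vacuum-filtered, filter radioactivity counted. Means ± SD of three determinations. Percent inhibition taken at 10^-5 M where no KD obtained.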
Turning to `N#Cc1cc(Cl)cc2c(=O)cc(-c3cccc(/C=C/c4ccc5ccccc5n4)c3)oc12`, the inhibition is 0%.
Consider `O=C(O)c1cccc2c(=O)cc(-c3cccc(OCc4ccccc4)c3)oc12`, for which the inhibition amounted to 50%.
Same read-out and setting: the result for `CCOC(=O)c1cccc2c(=O)cc(-c3cccc(OCc4ccc5ccccc5n4)c3)oc12` reads 38%; that for `O=C(O)c1ccc2oc(-c3ccc(/C=C/c4ccc5ccccc5n4)cc3)cc(=O)c2c1`, 28%.
In turn, `CCOC(=O)c1cccc2c(=O)cc(-c3ccc(OCc4ccc5ccccc5n4)cc3)oc12` displayed an inhibition of 32%.
Still for that read-out and setting: the result for `O=C(O)c1ccc2oc(-c3ccc(OCc4ccccc4)cc3)cc(=O)c2c1` reads 23%; that for `O=C(O)c1cccc2c(=O)cc(-c3ccc(OCc4ccc5ccccc5c4)cc3)oc12`, 32%.

The values above are taken from ChEMBL document CHEMBL1131532, “Synthesis and structure-activity relationships of carboxyflavones as structurally rigid CysLT1 (LTD4) receptor antagonists” (J Med Chem, 1998).
